How the values were obtained:
[1] = biological target: T1, Bromodomain-containing protein 4 (Homo sapiens, UniProt O60885); assay: Displacement of biotinylated acetylated peptide from recombinant human partial length BRD4 long isoform bromodomain 1/2 (N44 to E460 residues) expressed in Escherichia coli BL21 measured after 1 hr by Bromoscan method
MV4-11 = assay: Cytotoxicity against human MV411 cells after 72 hrs by CellTiter-Glo assay; format: functional, cell-based; conditions: MV4-11, 72 h
[2] = biological target: T2, Bromodomain-containing protein 2 (Homo sapiens, UniProt P25440); assay: Displacement of biotinylated acetylated peptide from recombinant human partial length BRD2 isoform 1 bromodomain 1 (K71 to N194 residues) expressed in Escherichia coli BL21 measured after 1 hr by Bromoscan method
T2 sequence (P25440 whole entry, the tested form may be a part, canonical isoform): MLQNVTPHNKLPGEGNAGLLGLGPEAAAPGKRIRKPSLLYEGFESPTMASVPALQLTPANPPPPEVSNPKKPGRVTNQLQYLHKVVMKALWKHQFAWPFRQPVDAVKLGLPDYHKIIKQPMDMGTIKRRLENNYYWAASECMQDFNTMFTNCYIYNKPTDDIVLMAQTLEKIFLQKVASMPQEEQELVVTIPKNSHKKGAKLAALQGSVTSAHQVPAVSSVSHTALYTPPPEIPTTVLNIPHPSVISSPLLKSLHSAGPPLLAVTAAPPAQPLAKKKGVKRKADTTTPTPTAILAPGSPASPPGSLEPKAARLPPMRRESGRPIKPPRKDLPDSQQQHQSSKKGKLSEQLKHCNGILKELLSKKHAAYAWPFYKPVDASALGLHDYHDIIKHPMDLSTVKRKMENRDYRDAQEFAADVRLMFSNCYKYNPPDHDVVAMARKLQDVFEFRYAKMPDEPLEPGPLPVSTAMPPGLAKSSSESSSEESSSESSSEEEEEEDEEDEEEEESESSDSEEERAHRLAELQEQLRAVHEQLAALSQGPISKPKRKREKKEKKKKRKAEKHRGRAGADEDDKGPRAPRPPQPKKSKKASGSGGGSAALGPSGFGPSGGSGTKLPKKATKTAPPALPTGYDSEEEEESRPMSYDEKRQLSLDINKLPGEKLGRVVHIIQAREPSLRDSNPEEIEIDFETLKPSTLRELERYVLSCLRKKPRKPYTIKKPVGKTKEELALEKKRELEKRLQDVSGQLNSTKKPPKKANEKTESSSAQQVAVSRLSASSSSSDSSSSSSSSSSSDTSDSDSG

[3] = biological target: T2, Bromodomain-containing protein 2; assay: Displacement of biotinylated acetylated peptide from recombinant human partial length BRD2 isoform 1 bromodomain 1/2 (K71 to D455 residues) expressed in Escherichia coli BL21 measured after 1 hr by Bromoscan method
[4] = biological target: T2, Bromodomain-containing protein 2; assay: Displacement of biotinylated acetylated peptide from recombinant human partial length BRD2 isoform 1 bromodomain 2 (E348 to D455 residues) expressed in Escherichia coli BL21 measured after 1 hr by Bromoscan method
[5] = biological target: T3, Bromodomain-containing protein 3 (Homo sapiens, UniProt Q15059); assay: Displacement of biotinylated acetylated peptide from recombinant human partial length BRD3 bromodomain 1 (P24 to E144 residues) expressed in Escherichia coli BL21 measured after 1 hr by Bromoscan method
T3 sequence (Q15059 whole entry, the tested form may be a part): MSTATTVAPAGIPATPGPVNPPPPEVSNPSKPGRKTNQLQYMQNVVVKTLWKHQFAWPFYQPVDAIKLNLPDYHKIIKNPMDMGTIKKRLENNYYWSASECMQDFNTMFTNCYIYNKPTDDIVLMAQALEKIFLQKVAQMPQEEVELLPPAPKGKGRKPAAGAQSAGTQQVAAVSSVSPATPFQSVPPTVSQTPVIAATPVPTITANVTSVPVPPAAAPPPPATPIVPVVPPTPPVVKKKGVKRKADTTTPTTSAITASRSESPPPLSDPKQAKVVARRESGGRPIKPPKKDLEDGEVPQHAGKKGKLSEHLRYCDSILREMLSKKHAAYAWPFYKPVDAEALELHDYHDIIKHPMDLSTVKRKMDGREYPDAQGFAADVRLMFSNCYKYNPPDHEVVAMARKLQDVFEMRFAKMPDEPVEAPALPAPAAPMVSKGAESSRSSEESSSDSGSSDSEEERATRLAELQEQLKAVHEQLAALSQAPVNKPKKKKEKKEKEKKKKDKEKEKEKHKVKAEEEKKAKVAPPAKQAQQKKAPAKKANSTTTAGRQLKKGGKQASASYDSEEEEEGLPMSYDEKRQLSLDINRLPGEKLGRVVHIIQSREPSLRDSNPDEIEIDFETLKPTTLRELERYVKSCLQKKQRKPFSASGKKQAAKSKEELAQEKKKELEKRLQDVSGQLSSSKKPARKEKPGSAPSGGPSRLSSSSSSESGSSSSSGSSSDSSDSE

[6] = biological target: T3, Bromodomain-containing protein 3; assay: Displacement of biotinylated acetylated peptide from recombinant human partial length BRD3 bromodomain 1/2 (P24 to P416 residues) expressed in Escherichia coli BL21 measured after 1 hr by Bromoscan method
[7] = biological target: T3, Bromodomain-containing protein 3; assay: Displacement of biotinylated acetylated peptide from recombinant human partial length BRD3 bromodomain 2 (G306 to P416 residues) expressed in Escherichia coli BL21 measured after 1 hr by Bromoscan method
[8] = biological target: T1, Bromodomain-containing protein 4; assay: Displacement of biotinylated acetylated peptide from recombinant human partial length BRD4 long isoform bromodomain 1 (N44 to E168 residues) expressed in Escherichia coli BL21 measured after 1 hr by Bromoscan method
[9] = biological target: T1, Bromodomain-containing protein 4; assay: Displacement of biotinylated acetylated peptide from recombinant human partial length BRD4 long isoform bromodomain 2 (K333 to E460 residues) expressed in Escherichia coli BL21 measured after 1 hr by Bromoscan method
[10] = biological target: T4, Bromodomain testis-specific protein (Homo sapiens, UniProt Q58F21); assay: Displacement of biotinylated acetylated peptide from recombinant human partial length BRDT isoform b bromodomain 1 (N21 to E137 residues) expressed in Escherichia coli BL21 measured after 1 hr by Bromoscan method
[11] = biological target: T4, Bromodomain testis-specific protein; assay: Displacement of biotinylated acetylated peptide from recombinant human partial length BRDT isoform b bromodomain 1/2 (N21 to E382 residues) expressed in Escherichia coli BL21 measured after 1 hr by Bromoscan method
[12] = biological target: T4, Bromodomain testis-specific protein; assay: Displacement of biotinylated acetylated peptide from recombinant human partial length BRDT isoform b bromodomain 2 (K250 to E382 residues) expressed in Escherichia coli BL21 measured after 1 hr by Bromoscan method
Mus musculus [13] = assay: (§1) AUC (0 to infinity) in CD-1 mouse at 10 mg/kg, po; format: ADME, organism-based; design: dose 10 mg/kg, time infinity, route oral; conditions: mouse, in vivo, BLD = below limit of detection
Summary of the method: (§2)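 CD-1 mice (n = 3) received a single oral dose of 10 mg/kg. Plasma drug levels were followed over time to derive AUC0–∞, t1/2 and oral bioavailability (F%), the last relative to the iv arm.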

[14] = Half life in CD-1 mouse at 10 mg/kg, po; format: ADME, organism-based; conditions: in vivo; summary of the method: as §2
[15] = as §1; format: ADME, organism-based; design: dose 10 mg/kg, time infinity, route oral; conditions: CD-1, mouse, in vivo; summary of the method: as §2
[16] = Half life in CD-1 mouse at 2 mg/kg, iv; format: ADME, organism-based; conditions: in vivo
Mus musculus [17] = assay: Cmax in CD-1 mouse at 2 mg/kg, iv measured after 5 mins; format: ADME, organism-based; design: dose 2 mg/kg, route intravenous; conditions: in vivo
[18] = AUC (0 to infinity) in CD-1 mouse at 2 mg/kg, iv; format: ADME, organism-based; design: dose 2 mg/kg, time infinity, route intravenous; conditions: in vivo
[19] = Volume of distribution at steady state in CD-1 mouse at 2 mg/kg, iv measured; format: ADME, organism-based; conditions: in vivo, read-out: Vdss
[20] = Plasma clearance in CD-1 mouse at 2 mg/kg, iv; format: ADME, organism-based
Mus musculus [21] = assay: Oral bioavailability in CD-1 mouse at 10 mg/kg; format: ADME, organism-based; conditions: in vivo; summary of the method: as §2

Row | SMILES | Kd [1] | IC50 (MV4-11) | other results
1 | Cc1noc(C)c1-c1ccc2nc(-n3cc(CCO)cn3)nc(NCc3cccc(Cl)c3)c2c1 |  | 3080 nM | 
2 | Cc1noc(C)c1-c1ccc2nc(N3CCN(CCN(C)C)CC3)nc(NCc3cccc(Cl)c3)c2c1 | 56 nM | 660 nM | 
3 | Cc1cc(-c2ccc3nc(N4CCN(CCN(C)C)CC4)nc(NCc4cccc(Cl)c4)c3c2)cnc1O | 310 nM | 1130 nM | 
4 | Cc1ccc(NC(=O)c2nc(NCc3cccc(Cl)c3)c3cc(-c4c(C)noc4C)ccc3n2)cn1 | 620 nM | 4520 nM | 
5 | CNc1nc(NCc2cccc(Cl)c2)c2cc(-c3c(C)noc3C)ccc2n1 |  | 3590 nM | 
6 | CN(C)CCN1CCN(c2nc(NCc3cccc(Cl)c3)c3cc(-c4ccc(=O)n(C)c4)ccc3n2)CC1 | 44 nM | 540 nM | Kd [2]: 33 nM; Kd [3]: 27 nM; Kd [4]: 24 nM; Kd [5]: 21 nM; Kd [6]: 20 nM; Kd [7]: 21 nM; Kd [8]: 18 nM; Kd [9]: 50 nM; Kd [10]: 20 nM; Kd [11]: 67 nM; Kd [12]: 160 nM; AUC (Mus musculus [13]): Bld
7 | Cc1noc(C)c1-c1ccc2nc(N3CCN(CCN(C)C)CC3)nc(Nc3ccc(Cl)cc3)c2c1 | 2600 nM | 1510 nM | 
8 | Cc1noc(C)c1-c1ccc2nc(N3CCN(CCN(C)C)CC3)nc(NCc3ccc(Cl)cc3)c2c1 | 520 nM | 3480 nM | 
9 | Cc1noc(C)c1-c1ccc2nc(N3CCN(CC(=O)N(C)C)CC3)nc(NCc3cccc(Cl)c3)c2c1 | 73 nM | 1730 nM | 
10 | Cc1nocc1-c1ccc2nc(N3CCN(CCN(C)C)CC3)nc(NCc3cccc(Cl)c3)c2c1 | 360 nM | 2970 nM | 
11 | CNC(=O)Cn1cc(-c2nc(NCc3cccc(Cl)c3)c3cc(-c4c(C)noc4C)ccc3n2)cn1 |  | 1010 nM | 
12 | Cc1noc(C)c1-c1ccc2nc(N3CCN(CCC(C)C)CC3)nc(NCc3cccc(Cl)c3)c2c1 | 980 nM | 6890 nM | 
13 | Cc1noc(C)c1-c1ccc2nc(N3CCN(CCN(C)C)CC3)nc(NCc3cc(Cl)ccn3)c2c1 | 110 nM | 1600 nM | 
14 | Cc1noc(C)c1-c1ccc2nc(N3CCN(CCN(C)C)CC3)nc(NC(C)c3cccc(Cl)c3)c2c1 (stereo not drawn) | 270 nM | 4350 nM | 
15 | Cc1noc(C)c1-c1ccc2nc(N3CCN(C(=O)CN(C)C)CC3)nc(NCc3cccc(Cl)c3)c2c1 | 30 nM | 1230 nM | 
16 | Cc1noc(C)c1-c1ccc2nc(N3CCN(CCN(C)C)CC3)nc(N3CCOCC3c3ccccc3)c2c1 (stereo not drawn) |  | 1830 nM | 
17 | Cc1noc(C)c1-c1ccc2nc(-c3ccc(CO)nc3)nc(NCc3cccc(Cl)c3)c2c1 |  | 2640 nM | 
18 | Cc1noc(C)c1-c1ccc2nc(C(=O)N3CCN(CCN(C)C)CC3)nc(NCc3cccc(Cl)c3)c2c1 | 570 nM | 4710 nM | 

Further lines, with some results ahead:

Row | Kd [1] | SMILES | IC50 (MV4-11) | other results
19 | 250 nM | Cc1noc(C)c1-c1ccc2nc(N3CCN(CCN(C)C)CC3)nc(N3CCCC3c3ccccc3)c2c1 (stereo not drawn) | 2540 nM | 
20 | 56 nM | Cc1noc(C)c1-c1ccc2nc(C(=O)NCc3cccnc3)nc(NCc3cccc(Cl)c3)c2c1 | 1430 nM | 
21 | 66 nM | Cc1noc(C)c1-c1ccc2nc(-c3cnn(CCO)c3)nc(N3CCOCC3c3ccccc3)c2c1 (stereo not drawn) |  | half-life [14]: 2.1 h; AUC(0-inf) [15]: 4490 ng·h/mL; half-life [16]: 3.1 h; Cmax (Mus musculus [17]): 1690 ng/mL; AUC(0-inf) [18]: 1760 ng·h/mL; Vd [19]: 1.7 L/kg; clearance [20]: 19.8 mL/min/kg; F (Mus musculus [21]): 51%
22 | 130 nM | Cc1noc(C)c1-c1ccc2nc(N3CCN(CCN(C)C)CC3)nc(N[C@@H](CO)c3ccccc3)c2c1 | 2100 nM | 
23 | 290 nM | Cc1noc(C)c1-c1ccc2nc(C(=O)Nc3cnn(C)c3)nc(NCc3cccc(Cl)c3)c2c1 | 3590 nM | 
24 | 85 nM | Cc1noc(C)c1-c1ccc2nc(N3CCN(CCN(C)C)CC3)nc(NCc3ccccc3Cl)c2c1 | 1250 nM | 
25 | 130 nM | Cc1noc(C)c1-c1ccc2nc(-c3cnn(CC(N)=O)c3)nc(NCc3cccc(Cl)c3)c2c1 | 660 nM | 
26 | 56 nM | Cc1noc(C)c1-c1ccc2nc(-c3cnn(CCN(C)C)c3)nc(NCc3cccc(Cl)c3)c2c1 | 1330 nM | 
27 | 56 nM | Cc1noc(C)c1-c1ccc2nc(N3CCN(CCO)CC3)nc(NCc3cccc(Cl)c3)c2c1 | 1670 nM | 

Reference: ChEMBL document CHEMBL4261601, “Discovery and lead identification of quinazoline-based BRD4 inhibitors” (Bioorg Med Chem Lett, 2018)
